Experiments:
L1210 [1] = assay: Percentage of spermidine after 48 hr of exposure to the compound (15 uM ) in L1210 cells; type: functional, Mus musculus
Method in brief: (§1)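 Log-phase L1210 cells were treated for 48 h with analogue at two concentrations. Cells were washed twice in cold RPMI-1640 and extracted with 0.6 N HClO4. Putrescine, spermidine and spermine were quantified by HPLC of dansyl derivatives and given as percent of untreated controls. Runs were in triplicate with untreated controls.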

[2] = biological target: T1, S-adenosylmethionine decarboxylase proenzyme 1 (Mus musculus) (UniProt P0DMN7); assay: Effect on S-Adenosyl-methionine decarboxylase (AdoMetDC) tested at 1 uM at 6 hour in L1210 cells; type: functional, cell-based
T1 sequence (whole entry): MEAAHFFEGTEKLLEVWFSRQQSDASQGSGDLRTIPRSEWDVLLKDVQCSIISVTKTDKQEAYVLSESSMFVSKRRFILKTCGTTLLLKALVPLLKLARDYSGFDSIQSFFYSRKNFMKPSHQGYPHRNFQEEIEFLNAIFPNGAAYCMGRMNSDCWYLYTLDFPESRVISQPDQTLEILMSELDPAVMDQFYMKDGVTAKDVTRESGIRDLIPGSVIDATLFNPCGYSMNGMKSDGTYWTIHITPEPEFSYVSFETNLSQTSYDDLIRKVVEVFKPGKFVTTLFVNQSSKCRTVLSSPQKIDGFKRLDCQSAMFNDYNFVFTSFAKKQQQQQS
Method in brief: (§2)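 L1210 cells were exposed to 1 μM analogue, for 4 h (ODC) or 6 h (AdoMetDC). Activity was measured as 14CO2 released from [14C]carboxyl-labelled L-ornithine (ODC) or S-adenosyl-L-methionine (AdoMetDC) and given as percent of untreated control. Each run included DEHSPM-treated positive controls. Values are the mean of at least three experiments.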

L1210 [3] = assay: Percentage of spermidine after 48 hr of exposure to the compound (75 uM ) in L1210 cells; type: functional, Mus musculus; method in brief: as §1
[4] = Binding affinity values for polyamine transporter was determined
L1210 [5] = assay: Intracellular levels in L1210 cells following 500 uM exposure.; type: functional, Mus musculus
Method in brief: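 L1210 cells were grown 48 h in medium containing 500 μM analogue. Cellular contents were analysed by HPLC of dansyl derivatives and given as pmol/10^6 cells, as parent drug and metabolites with the % of total drug in the cell.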

L1210 [6] = assay: Percentage of putrescine after 48 hr exposure to the compound (15 uM )in L1210 cells; type: functional, Mus musculus; method in brief: as §1
[7] = biological target: Spermidine/spermine N(1)-acetyltransferase (SAT) (Mus musculus) (UniProt Q6P8J2+P48026); assay: Effect on Spermidine/Spermine-Acetyltransferase (SSAT ) at 10 uM at 48 hour in L1210 cells; type: functional, cell-based
Method in brief: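 L1210 cells were exposed to 10 μM triamine for 48 h. SSAT activity was taken as [14C]N1-acetylspermidine formed from spermidine and [14C]acetyl-CoA, given as percent of untreated control. DENSPM-treated cells served as positive control. Values are the mean of at least three experiments.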

[8] = Effect on ornithine decarboxylase (ODC) tested at 1 uM at 4 hour in L1210 cells; type: functional, Mus musculus; method in brief: as §2
L1210 [9] = assay: Growth inhibitory activity against L1210 cells (48h); type: functional, cell-based; details: Mus musculus, L1210, 48 h
Method in brief: (§3)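 Murine L1210 leukemia cells were kept in log growth in RPMI-1640 with 10% fetal calf serum or NuSerum, HEPES-MOPS buffer and 1 mM aminoguanidine. IC50 is the concentration giving 50% of untreated control growth, as the mean of at least two experiments.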

L1210 [10] = assay: Growth inhibitory activity against L1210 cells (96h); type: functional, cell-based; details: Mus musculus, L1210, 96 h; method in brief: as §3
L1210 [11] = assay: Percentage of putrescine after 48 hr exposure to the compound (75 uM ) in L1210 cells; type: functional, Mus musculus; method in brief: as §1
L1210 [12] = assay: Percentage of spermine after 48 hr exposure to the compound (75(0.75)uM ) in L1210 cells; type: functional, Mus musculus
Method in brief: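 Log-phase murine L1210 leukemia cells (RPMI-1640, 10% fetal calf serum or NuSerum, HEPES-MOPS buffer, 1 mM aminoguanidine) exposed 48 h to analogue at two concentrations. Cells washed twice in cold RPMI-1640 and extracted with 0.6 N HClO4. Spermine in extracts quantified by HPLC of DANSYL derivatives and expressed as percent of untreated controls. Triplicate flasks per condition.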

L1210 [13] = assay: Percentage of spermidine after 48 hr of exposure to the compound (75(0.75)uM ) in L1210 cells; type: functional, Mus musculus; method in brief: as §1
L1210 [14] = assay: Percentage of spermine after 48 hr exposure to the compound (15(0.15)uM ) in L1210 cells; type: functional, Mus musculus; method in brief: as §1
L1210 [15] = assay: Percentage of spermidine after 48 hr of exposure to the compound (15(0.15)uM ) in L1210 cells; type: functional, Mus musculus; method in brief: as §1
L1210 [16] = assay: Percentage of putrescine after 48 hr exposure to the compound (75(0.75)uM ) in L1210 cells; type: functional, Mus musculus; method in brief: as §1
L1210 [17] = assay: Percentage of putrescine after 48 hr exposure to the compound (15(0.15)uM ) in L1210 cells; type: functional, Mus musculus; method in brief: as §1
L1210 [18] = assay: Percentage of spermidine after 48 hr of exposure to the compound (25(10)uM ) in L1210 cells; type: functional, Mus musculus; method in brief: as §1
L1210 [19] = assay: Percentage of putrescine after 48 hr exposure to the compound (125 uM ) in L1210 cells; type: functional, Mus musculus; method in brief: as §1
L1210 [20] = assay: Percentage of spermidine after 48 hr of exposure to the compound (125 uM ) in L1210 cells; type: functional, Mus musculus; method in brief: as §1
L1210 [21] = assay: Percentage of putrescine after 48 hr exposure to the compound (25(10)uM ) in L1210 cells; type: functional, Mus musculus; method in brief: as §1
L1210 [22] = assay: Percentage of spermine after 48 hr exposure to the compound (125 uM ) in L1210 cells; type: functional, Mus musculus; method in brief: as §1
L1210 [23] = assay: Percentage of putrescine after 48 hr exposure to the compound (500(100)uM )in L1210 cells; type: functional, Mus musculus; method in brief: as §1
L1210 [24] = assay: Percentage of spermidine after 48 hr of exposure to the compound (100(10)uM ) in L1210 cells; type: functional, Mus musculus; method in brief: as §1
L1210 [25] = assay: Percentage of spermidine after 48 hr of exposure to the compound (500(100)uM ) in L1210 cells; type: functional, Mus musculus; method in brief: as §1
L1210 [26] = assay: Percentage of spermine after 48 hr exposure to the compound (500(100)uM ) in L1210 cells; type: functional, Mus musculus; method in brief: as §1
L1210 [27] = assay: Percentage of putrescine after 48 hr exposure to the compound (100(10)uM) in L1210 cells; type: functional, Mus musculus; method in brief: as §1
L1210 [28] = assay: Percentage of spermine after 48 hr exposure to the compound (100(10)uM ) in L1210 cells; type: functional, Mus musculus; method in brief: as §1

Chain of Spermidine/spermine N(1)-acetyltransferase (SAT) (Mus musculus) (P48026 whole entry, looked up): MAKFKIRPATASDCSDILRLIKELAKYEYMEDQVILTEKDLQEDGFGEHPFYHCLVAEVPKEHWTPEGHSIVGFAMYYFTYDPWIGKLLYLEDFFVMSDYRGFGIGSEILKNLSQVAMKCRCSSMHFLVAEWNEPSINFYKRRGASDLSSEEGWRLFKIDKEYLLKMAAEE
Chain of Spermidine/spermine N(1)-acetyltransferase (SAT) (Mus musculus) (Q6P8J2 whole entry, looked up): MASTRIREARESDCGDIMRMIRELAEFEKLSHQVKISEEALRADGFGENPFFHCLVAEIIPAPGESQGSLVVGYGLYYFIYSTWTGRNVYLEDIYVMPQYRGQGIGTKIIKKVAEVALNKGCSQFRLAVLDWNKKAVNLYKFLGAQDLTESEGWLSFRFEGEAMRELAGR

| Compound | AdoMetDC [2] | Ki [4] | Picoequivalents of amine/10e6 cells (L1210 [5]) | SSAT [7] | ODC [8] | IC50 (L1210 [9]) | IC50 (L1210 [10]) | also measured |
| --- | --- | --- | --- | --- | --- | --- | --- | --- |
| CNCCCCCNCCCCCNC | 97% | 130 µM | 15500 | 90% | 105% | 15 µM | 0.4 µM | Polyamine (L1210 [1]): 33%; Polyamine (L1210 [3]): 20%; Polyamine (L1210 [6]): 0%; Polyamine (L1210 [11]): 0% |
| CCNCCCCCNCCCCCNCC | 109% | 170 µM | 9010 | 90% | 100% | 11 µM | 0.7 µM | Polyamine (L1210 [12]): 73%; Polyamine (L1210 [13]): 23%; Polyamine (L1210 [14]): 97%; Polyamine (L1210 [15]): 55%; Polyamine (L1210 [16]): 0%; Polyamine (L1210 [17]): 0% |
| CCNCCCCNCCCCNCC | 90% | 19 µM | 16920 | 640% | 47% | 22 µM | 0.35 µM | Polyamine (L1210 [18]): 6%; Polyamine (L1210 [19]): 0%; Polyamine (L1210 [20]): 3%; Polyamine (L1210 [21]): 0%; Polyamine (L1210 [22]): 97% |
| CCNCCCNCCCNCC | 45% | 250 µM | 13700 | 780% | 80% | > 100 µM | 10 µM | Polyamine (L1210 [23]): 0%; Polyamine (L1210 [24]): 17%; Polyamine (L1210 [25]): 7%; Polyamine (L1210 [26]): 47%; Polyamine (L1210 [27]): 0%; Polyamine (L1210 [28]): 74% |

Source: ChEMBL document CHEMBL1130028, “A comparison of structure-activity relationships between spermidine and spermine analogue antineoplastics” (J Med Chem, 1997)
